In all, about 2,500 compounds went through this assay and about 1,200 (48%) were called active.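 Rule for the calls: active = mean activation above the low control average plus 3 SD, as set in the primary screen (cut at about 12% in these data); inactive = the rest.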 The set was probably picked from earlier hits. Some of the results follow.
Biological target: Troponin I, cardiac muscle (Homo sapiens) + Troponin T, cardiac muscle (Homo sapiens) + Troponin C, slow skeletal and cardiac muscles (Homo sapiens) (UniProt P19429+P45379+P63316)
Assay: cardiac RTF calcium sensitivity activators, confirmation, biochemical, IANBD-TnC fluorescence, triplicate (AID 504383);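 note: 0% = DMSO at 0.472 mM calcium and 100% = DMSO at 2.9 mM calcium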
Settings: IANBD-labeled cardiac RTF, Ca2+ sensitivity fluorescence; at 7.2 µM; stronger effect = higher value; scaled from EC20 to saturating calcium; tested at EC20 calcium, 0.472 mM
How it was run: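 material = labelled regulated thin filaments | probe or stimulus = Ca2+ 0.472 mM, EC20 level | dosing = single nominal compound dose of 7.2 µM | schedule = 15 min at 25 °C | signal = fluorescence intensity of labelled filaments | evaluation = fluorescence gain scaled between EC20 and EC100 calcium controls | benchmarks = low control EC20 calcium, high control EC100 calcium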

activation, inactive:
O=C(N/N=C/c1cccc([N+](=O)[O-])c1)c1cnccn1 3.15%
CC(=O)Nc1sc2c(c1-c1nc3ccccc3s1)CN(C(C)C)CC2 3.29%
CCOC(=O)Cn1nc2sc3ccccc3n2c(=O)c1=O 8.56%
Cc1cc(C)n(-c2ccc([N+](=O)[O-])cc2-c2nn[nH]n2)n1 7.13%
CCCN1C(=O)/C(=C/C=C2\N(CC)c3ccccc3C2(C)C)SC1=S 3.85%
COCCNC(=O)CSc1nc(N)c(NC(=O)c2ccccc2F)c(=O)[nH]1 11.4%
CC(=O)N1CCCc2cc(S(=O)(=O)N3CCCC(C(=O)Nc4cccc(C)c4)C3)ccc21 (stereo unspecified) 8.68%
CN(C)/C=C/C(=O)c1ccc(Br)s1 10.5%
Cc1cc(Cl)ccc1OCC(=O)Nc1nc(-c2cccs2)cs1 -1.8%
O=C(O)CCCC(=O)Nc1ccc(C(=O)NCc2cccnc2)cc1 0.95%
O=C(Nc1ccc(Br)cc1)C(c1ccccc1)c1ccccc1 3.94%
N#Cc1ccc(S(=O)(=O)NC2CCN(Cc3ccccc3)CC2)cc1 9.61%
COc1ccc(N2C(N)=NC(N)=NC2(C)C)cc1 1.33%
COc1ccc(C(=O)/C=C/c2ccc(N(C)C)cc2)c(OC)c1 7.89%
O=C1/C(=C/c2cccc(F)c2)Oc2cc(O)ccc21 5.33%
COCCN1C(=O)/C(=C/c2ccc(N3CCCC3)cc2C)SC1=S 0.91%
CC1CN/C(=C\C(=O)c2ccc(Br)cc2)C(=O)N1 (stereo unspecified) 2.08%
COc1ccc2nc(C)cc(NCc3ccc(F)cc3)c2c1 10.7%
COc1ccc(C2(CNC(C)=O)CCCC2)cc1OC 3.15%
COc1ccc(/C=[N+](\[O-])C2N(c3ccccc3)C(=S)SC2(C)C)cc1OC (stereo unspecified) 5.83%
CCOC(=O)CCc1c(C)nc(-n2[nH]c(C)c(CCO)c2=O)[nH]c1=O 6.36%
O=C(/C=C/c1cccc(F)c1)Nc1cc(S(=O)(=O)N2CCOCC2)ccc1N1CCCC1 9.19%
Cc1cc(C)nc(SCCCNCc2ccc(Br)cc2)n1 9.74%

activation, active:
COc1cc(OC)c(C(=O)OC(C)C(=O)Nc2cccc(C(F)(F)F)c2)cc1OC (stereo unspecified) 32.5%
Fc1ccc(-c2nnc(-c3ccc(Cl)cc3Cl)o2)cc1 54%
N#Cc1c(NCCCO)nc(-c2ccccc2)c2c1CCCC2 16.7%
NS(=O)(=O)c1cccc(NC(=O)CCc2ccc(S(=O)(=O)N3CCOCC3)cc2)c1 84.4%
Oc1ccc2ccc3cccc[n+]3c2c1 68.4%
C=CCOc1ccn(C)c(=O)n1 12.1%
O=C(NC(=S)NCC1CCCO1)C(c1ccccc1)c1ccccc1 (stereo unspecified) 12.2%
N#C/C(=C(/O)COC(=O)COc1ccc(Cl)cc1)c1nc2ccccc2[nH]1 13.2%
COc1ccc(N=Cc2cc3c(cc2O)OC(N)=C(C#N)C3c2ccccc2)cc1 (stereo unspecified) 95.8%
COc1ccc(NC(=O)CC2C(=O)N(Cc3ccco3)C(=S)N2C(C)C)cc1 (stereo unspecified) 41.6%
COc1cccc2c1C(=O)c1c(O)c3c(c(O)c1C2=O)CC(O)(C(C)=O)CC3OC1CC(O)C(O)C(C)O1 (stereo unspecified) 75.5%
COc1ccc(OC)c(/C=C2\N=C(c3ccccc3)OC2=O)c1 33.8%
Cc1cc(C)c(/C=C2\C(=O)Nc3ccccc32)[nH]1 14.2%
CC(C)CN1CCN(Cc2cccn2-c2ccc(Cl)cn2)CC1CCO (stereo unspecified) 155%
CCN1/C(=C/c2ccc3cc(C)ccc3[n+]2CC)Sc2ccccc21 68.1%
O=C(COC(=O)c1cc(-c2cccc3ccccc23)nc2ccccc12)NC1CCS(=O)(=O)C1 (stereo unspecified) 13.5%
N#C/C(=C/c1ccc(-c2ccccc2)o1)c1nc(-c2cccs2)cs1 105%
CC(=O)Nc1cccc(C(=O)/C=C/c2ccc(N(C)C)cc2)c1 15.4%
COc1ccc(N2CCN(c3ccc([N+](=O)[O-])cc3Cl)CC2)cc1 41.8%
C/C(O)=c1/ccc2cccc3nc(C)nc1c23 62.2%
CCOC(=O)N1CCC(NC(=O)c2cnn3c2NC(c2ccco2)CC3C(F)(F)F)CC1 (stereo unspecified) 18%
COC(=O)c1c(-c2ccc(OC)c(OC)c2)csc1N 13%
CN1C(=O)c2cccc3c(N(C)C)ccc(c23)C1=O 223%
CCOC(=O)c1ccc(NC(=O)c2cc3c(C)nn(-c4ccccc4Cl)c3s2)s1 16.9%
Cc1cc(NC(=O)CN2C(=O)[C@@H]3[C@H](C2=O)[C@@H]2C[C@H]3C(Br)C2Br)no1 (stereo partly specified) 40%
CCN1/C(=C/c2ccc3cc(C)ccc3[n+]2CC)Sc2ccc3sccc3c21 11.7%
Cn1cnnc1Sc1nc2ccccc2nc1NS(=O)(=O)c1ccccc1 26.2%
CCCNS(=O)(=O)c1ccc2c(c1)n(C)c(=O)n2C 12.4%

— PubChem BioAssay AID504383 (The Scripps Research Institute Molecular Screening Center, 2011)
